Test results published in ChEMBL document CHEMBL4334439, “Discovery, Optimization, and Target Identification of Novel Potent Broad-Spectrum Antiviral Inhibitors” (J Med Chem, 2019).

Tests used:
[1] = Selectivity index, ratio of CC50 for human Huh7.5.1 cells to EC50 for EGFP-fused HCV JFH-1 harboring K78E/E2-G451R/NS3-M260K/NS5A-T462I mutant infected in human Huh7.5.1 cells; assay type: toxicity, cell-based; conditions: read-out: Ratio CC50/EC50
[2] = test system: Hepatitis C virus; assay: Antiviral activity against GFP-fused HCV JFH-1 harboring K78E/E2-G451R/NS3-M260K/NS5A-T462I mutant infected in human Huh7.5.1 cells assessed as reduction in viral infection at 10 uM preincubated for 2 hrs followed by viral infection and measured after 48 hrs by epifluorescence microscopic analysis relative to control; assay type: functional, Hepacivirus hominis; parameters: scale not given: the % may be the effect or the level left
Summary of the method: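 Primary screen at 10 μM. Huh7.5.1 cells were pretreated 2 h, then infected with GFP-HCV (MOI 1). GFP intensity was checked by fluorescence microscopy at 48 h. Hits needed over 50% fluorescence decay before dose-response retesting.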

[3] = Cytotoxicity against human Huh7.5.1 cells assessed as decrease in cell viability after 48 hrs by WST1 assay; assay type: cell-based
Summary of the method: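 Cells seeded at 1 × 10^4 per well and cultured overnight at 37 °C, then incubated 48 h with serially diluted compounds. Viability read with WST-1 reagent as absorbance at OD450/OD630.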

[4] = test system: Hepatitis C virus; assay: Antiviral activity against EGFP-fused HCV JFH-1 harboring K78E/E2-G451R/NS3-M260K/NS5A-T462I mutant infected in human Huh7.5.1 cells assessed as reduction in viral RNA level after 2 days by qRT-PCR analysis; assay type: functional, organism-based, Hepacivirus hominis; conditions: JFH-1, Huh-7.5.1, 48 h
Summary of the method: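 Huh7.5.1 cells at 1×10^4/well, grown overnight at 37 °C. HCVcc was mixed with serially diluted compound (top 30 or 6 μM), given alone or with the named drug, and added to the cells. Viral RNA was read by qRT-PCR after 2 days. EC50 is the concentration giving 50% RNA reduction.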

[5] = Inhibition of C-terminal 6-His tagged recombinant human DHODH N-terminal domain delta29 mutant expressed in Escherichia coli BL21(DE3) using dihydroorotate as substrate measured every 30 secs for 6 mins by DCIP dye based assay
Summary of the method: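 Enzyme purified by HisTrap then size exclusion. Reaction started with 500 μM dihydroorotate. DCIP decrease read at 600 nm. Inhibition = (1 − Vi/V0) × 100. IC50 from 8–9 concentrations in triplicate by sigmoidal fit.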

Compound	selectivity ratio [1]	Activity [2]	CC50 at 48 h [3]	EC50 [4]	IC50 [5]
Cc1c(-c2ccc(Cc3ccc(OC(F)(F)F)cc3)cc2)[nH]c2cccc(F)c2c1=O	> 6	>50%	> 10 µM	360 to 1560 nM	
Cc1c(-c2ccc(Oc3ccc(N4CCCCC4)cc3)c(F)c2)[nH]c2cccc(F)c2c1=O	> 100	>50%	> 10 µM	100 nM	
CN=S(=O)(c1ccc(Cc2ccc(-c3[nH]c4cccc(F)c4c(=O)c3C)cc2)cc1)C(F)(F)F (stereo not drawn)	> 2	>50%	> 10 µM	5390 nM	
Cc1c(-c2ccc(Cc3ccc(S(=O)(=O)C(F)(F)F)cc3)cc2)[nH]c2cccc(F)c2c1=O	> 2	>50%	> 2.5 µM	1760 nM	
Cc1c(-c2ccc(Cc3ccc(C(O)C(F)(F)F)cc3)cc2)[nH]c2cccc(F)c2c1=O (stereo not drawn)	> 3	>50%	> 10 µM	3490 nM	
CCCN(CC)c1ccc(Oc2ccc(-c3[nH]c4cccc(F)c4c(=O)c3C)cc2F)cc1	> 151	>50%	> 10 µM	66 nM	
Cc1c(-c2ccc(Cc3ccc(S(=N)(=O)C(F)(F)F)cc3)cc2)[nH]c2cccc(F)c2c1=O (stereo not drawn)	> 7	>50%	> 10 µM	1420 nM	
Cc1c(-c2ccc(Oc3ccc(N4CCNCC4)cc3)c(F)c2)[nH]c2cccc(F)c2c1=O	> 4	>50%	> 10 µM	2570 nM	
Cc1c(-c2ccc(Cc3ccc(Cl)cc3)cc2)[nH]c2cccc(F)c2c1=O	> 2	>50%	> 10 µM	4400 nM	
CCNc1ccc(Oc2ccc(-c3[nH]c4cccc(F)c4c(=O)c3C)cc2F)cc1	> 58	>50%	> 10 µM	170 nM	
CCN(C)c1ccc(Oc2ccc(-c3[nH]c4cccc(F)c4c(=O)c3C)cc2F)cc1	> 42	>50%	> 10 µM	240 nM	
Cc1c(-c2ccc(Cc3ccc(SC(F)(F)F)cc3)cc2)[nH]c2c(F)cccc2c1=O	> 3	>50%	> 5 µM	1850 nM	
Cc1c(-c2ccc(Cc3ccc([S+]([O-])C(F)(F)F)cc3)cc2)[nH]c2cccc(F)c2c1=O (stereo not drawn)	> 7	>50%	> 5 µM	760 nM	
Cc1c(-c2ccc(Oc3ccc(N(C)C)cc3)c(F)c2)[nH]c2cccc(F)c2c1=O	> 10	>50%	> 10 µM	1050 nM	
Cc1c(-c2ccc(Cc3ccc(OC(F)F)cc3)cc2)[nH]c2cccc(F)c2c1=O	> 5	>50%	> 5 µM	1010 nM	
Cc1c(-c2ccc(Oc3ccc(SC(F)(F)F)cc3)c(F)c2)[nH]c2cccc(F)c2c1=O	> 27	>50%	> 10 µM	360 nM	
Cc1c(-c2ccc(Cc3ccc(C(C)(C)C)cc3)cc2)[nH]c2cccc(F)c2c1=O	> 17	>50%	> 5 µM	290 nM	
Cc1c(-c2ccc(OCCCN3CCOCC3)cc2)[nH]c2cccc(F)c2c1=O	> 4	>50%	> 100 µM	28100 nM	

Compound	selectivity ratio [1]	Activity [2]	CC50 at 48 h [3]	EC50 [4]	IC50 [5]
Cc1c(-c2ccc(Cc3ccc(S(F)(F)(F)(F)F)cc3)cc2)[nH]c2cccc(F)c2c1=O	> 7	>50%	> 5 µM	730 nM	
Cc1c(-c2ccc(Cc3ccc(SC(F)(F)F)cc3)cc2)[nH]c2ccc(F)cc2c1=O	> 4	>50%	> 10 µM	2480 nM	
Cc1c(-c2ccc(Cc3ccc(N4CCCCC4)cc3)cc2)[nH]c2cccc(F)c2c1=O	> 5	>50%	> 10 µM	1920 nM	
C#CCCC1(CCN(CC)c2ccc(Oc3ccc(-c4[nH]c5cccc(F)c5c(=O)c4C)cc3F)cc2)N=N1		>50%		8 nM	250 nM
Cc1c(-c2ccc(-c3ccc(SC(F)(F)F)cc3)cc2)[nH]c2cccc(F)c2c1=O	> 4	>50%	> 10 µM	2330 nM	
Cc1c(-c2ccc(Cc3ccc(SC(F)(F)F)cc3)cc2)[nH]c2cc(F)ccc2c1=O	> 5	>50%	> 5 µM	970 nM	
Cc1c(-c2ccc(Oc3ccc(N4CCCC4)cc3)c(F)c2)[nH]c2cccc(F)c2c1=O	> 285	>50%	> 10 µM	35 nM	
COc1ccc(Cc2ccc(-c3[nH]c4cccc(F)c4c(=O)c3C)cc2)cc1	> 5	>50%	> 10 µM	2170 nM	
Cc1c(-c2ccc(Cc3ccc(C(C)(O)C(F)(F)F)cc3)cc2)[nH]c2cccc(F)c2c1=O (stereo not drawn)	> 23	>50%	> 2.5 µM	110 nM	
Cc1c(-c2ccc(Cc3ccc(OCC(F)(F)F)cc3)cc2)[nH]c2cccc(F)c2c1=O	> 6	>50%	> 5 µM	840 nM	
Cc1c(-c2ccc(Cc3ccc(SC(F)(F)F)cc3)cc2)[nH]c2cccc(F)c2c1=O	> 27	>50%	> 10 µM	360 to 1560 nM	
Cc1c(-c2ccc(CNC(=O)c3ccc(SC(F)(F)F)cc3)cc2)[nH]c2cccc(F)c2c1=O	> 5	>50%	> 50 µM	11000 nM	
Cc1c(-c2ccc(OCCN3CCCCC3)cc2)[nH]c2cccc(F)c2c1=O	> 6	>50%	> 100 µM	16600 nM	
C#CCCC1(CCN(CC)c2ccc(Oc3ccc(-c4nc5cccc(F)c5c(OC)c4C)cc3F)cc2)N=N1		>50%		> 5000 nM	1030 nM
Cc1c(-c2ccc(Cc3ccc(N4CCOCC4)cc3)cc2)[nH]c2cccc(F)c2c1=O	> 3	>50%	> 10 µM	3650 nM	
Cc1c(-c2ccc(COc3ccc(SC(F)(F)F)cc3)cc2)[nH]c2cccc(F)c2c1=O	> 6	>50%	> 10 µM	1590 nM	
CCN(CC)CCOc1ccc(-c2[nH]c3cccc(F)c3c(=O)c2C)cc1	> 4	>50%	> 100 µM	25600 nM	
